Sampled rows, rich in hits. Any-hit rate of the full collection: about 1.6%.
PG9 Ab binder – small molecules binding HIV-1 gp120 antibody PG9; inhibition, % at 6.7 µM; 360,000 compounds, 0.43% hits; TR-FRET gp120-PG9 antibody binding; in the data active = inhibition above about 8.5%
NR1D1 modulator – Rev-erb alpha (human) modulation; P20393; Rev-erbα–FITC-DNA binding, fluorescence polarization, 90 min; activity, % at 10 µM; 370,000 compounds, 0.79% hits; AID 1259318;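 active = activity above about 14%, limit read from the data; passing the limit was not always enough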
Target sequence (P20393 whole entry, looked up): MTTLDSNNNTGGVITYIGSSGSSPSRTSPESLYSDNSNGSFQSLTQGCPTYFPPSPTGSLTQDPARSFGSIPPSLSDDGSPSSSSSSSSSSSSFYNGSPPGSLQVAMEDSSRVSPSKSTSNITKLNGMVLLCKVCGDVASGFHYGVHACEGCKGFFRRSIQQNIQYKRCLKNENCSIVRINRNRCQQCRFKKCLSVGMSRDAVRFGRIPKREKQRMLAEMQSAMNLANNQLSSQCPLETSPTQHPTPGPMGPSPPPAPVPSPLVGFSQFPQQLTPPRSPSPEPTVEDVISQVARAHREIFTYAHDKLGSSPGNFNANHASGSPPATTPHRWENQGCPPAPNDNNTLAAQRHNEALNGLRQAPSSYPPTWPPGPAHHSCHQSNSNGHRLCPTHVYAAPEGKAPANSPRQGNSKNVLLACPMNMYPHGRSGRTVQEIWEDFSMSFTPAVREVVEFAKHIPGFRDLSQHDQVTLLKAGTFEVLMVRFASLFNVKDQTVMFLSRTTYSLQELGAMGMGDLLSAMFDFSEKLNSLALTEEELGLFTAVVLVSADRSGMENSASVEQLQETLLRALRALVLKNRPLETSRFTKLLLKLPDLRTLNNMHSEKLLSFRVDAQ
PKA-R1A act – PKA-R1A complex activation | P00514+P68181 | PKA-R1A dissociation, Cy5-IP20 fluorescence polarization; scaled: DMSO 0%, 113 µM cGMP 100% | activation, % at 11.4 µM | 340,000 compounds, 0.083% hits | AID 504707;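 active = percent activation above the mean of all tested compounds plus 3 SD, cut at about 19% in these data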;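 note: higher means more PKAc released from R1A so a rise in polarization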
PKA-R2B activ – activators of human PKA-R2B complex; P22694+P31323; PKA-R2B holoenzyme dissociation, Cy5-IP20 fluorescence polarization; R2B truncated from residue 108, S112A mutant; 0% DMSO only, 100% 113 µM cGMP; activation, % at 11.4 µM; 340,000 compounds, 0.079% hits;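 active = activation above a cutoff set at the mean over all compounds plus 3 SD, cut at about 18% in these data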;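 note: higher means more holoenzyme dissociation and a rise in polarization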
NR2E3 ag-1 – activates human NR2E3 receptor; AID 602229; 360,000 compounds, 0.35% hits; Q9Y5X4; CHO-S Gal4-NCOR/VP16-NR2E3 two-hybrid, luciferase; inhibition of corepressor binding, % at 3.98 µM;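 active = inhibition above the mean of all tested compounds plus 3 SD, cut at about 70% in these data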;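 note: higher means lower luciferase signal from less NR2E3 corepressor binding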
NR2E3 ag-2 – activates human photoreceptor nuclear receptor NR2E3. inhibition of corepressor binding, % at 4.78 µM. AID 2300. Q9Y5X4. GST-NR2E3/biotin-RetCOR TR-FRET, 1536-well. 320,000 compounds, 0.12% hits;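 active = percent inhibition above the cutoff of mean plus 3 SD of all tested compounds, set per screening campaign, cut at about 20% in these data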
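System: GST-NR2E3 and biotin-RetCOR proteins; probe or stimulus: 7 nM biotin-RetCOR; doses: compound at 4.8 µM, single dose; schedule: Compound–protein incubation for 5 h at 4 °C; detection: time-resolved FRET; read-out: percent inhibition; controls: biotin wells as high control, 0.6% DMSO wells as low control; format: 1536-well plates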
NR2E3 ag conf – NR2E3 agonism confirmed in two-hybrid assay. AID 624378. shares compounds with NR2E3 ag-1. inhibition, % at 3.98 µM. 2,300 compounds, 51% hits. CHO-S mammalian two-hybrid NR2E3-NCOR, luciferase luminescence;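 active = average inhibition above a cutoff equal to the mean inhibition of all tested compounds plus one SD, cut at about 70% in these data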
GAL4-VP16 luc – GAL4-VP16 reporter inhibition in NR2E3 agonist counterscreen | shares compounds with NR2E3 ag-1 | CHO-S GAL4-VP16 luciferase reporter, luminescence | inhibition, % at 3.98 µM | 2,300 compounds, 29% hits | AID 624379;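 active = mean inhibition above a cutoff equal to the average over all tested compounds plus one standard deviation, cut at about 70% in these data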;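 note: luciferase from a UAS reporter driven by GAL4-VP16 transactivation; higher means less reporter light so more repression of VP16 activity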
A number is an active result; . = inactive; / = no result given.

SMILES	PG9 Ab binder	NR1D1 modulator	PKA-R1A act	PKA-R2B activ	NR2E3 ag-1	NR2E3 ag-2	NR2E3 ag conf	GAL4-VP16 luc
C#CCCN([C@H](C(=O)OC)C(C)C)S(=O)(=O)c1ccccc1Br	/	.	/	/	/	/	/	/
O=C(O)CCSc1nnc(-c2ccc3c(c2)OCO3)o1	.	.	.	.	.	.	.	.
COc1ccc(CNC(=O)c2cc3ccccc3oc2=O)cc1	.	.	.	.	.	.	/	/
Cc1ccc(Cl)cc1N1CCN(C(=O)C2CCN(S(=O)(=O)c3cccnc3)CC2)CC1	.	.	.	.	.	.	.	.
c1ccc(-c2csc3ncnc(NCCCN4CCOCC4)c23)cc1	.	.	.	.	.	.	/	/
Cc1cccc(OCCCC(=O)Nc2nc3ccccc3[nH]2)c1	.	.	.	.	.	.	72	.
COc1cccc(NC(=O)CSc2nc(C3CC3)nc3ccccc23)c1	.	.	.	.	.	.	/	/
COc1ccc(Br)cc1Cn1nnc(C(=O)Nc2ccc3c(c2)OCCO3)c1N	.	.	.	.	.	.	.	.
CC(C)(C)c1ccc(-n2ncc3c2CCCC3NC(=O)CN2CCOC2=O)cc1 (configuration not stated)	.	.	.	.	.	.	.	.
Brc1cccc(-c2nnc(SCc3nc4ccccc4[nH]3)o2)c1	.	.	.	.	.	.	/	/
Cc1nc(NC(=O)c2c(-c3ccccc3Cl)noc2C)sc1C	.	.	.	.	79.0	.	80.0	.
COc1cccc(/C=C/C(=O)OCC(=O)c2ccc(S(=O)(=O)N3CCCCC3)cc2)c1OC	.	.	.	.	.	.	/	/
CC1(C(=O)Nc2ccc(Cl)c(Cl)c2)CCN1C(=O)Cc1ccc(-c2ccccc2)cc1 (configuration not stated)	/	/	/	/	.	/	93.1	72.8
Cc1ccc(S(=O)(=O)N2[C@@H](c3ccc(Cl)cc3)C(C(=O)O)=CC[C@H]2c2ccc(C(C)C)cc2)cc1	.	.	.	.	.	.	87	.
CCCCCOc1ccc(Br)cc1CSC(=N)N	.	.	.	.	.	/	89.6	.
CO/N=C/c1ccc(N2CCN(C(=O)c3ccc(Cl)cc3Cl)CC2)c([N+](=O)[O-])c1	.	.	.	.	76.1	.	91.2	76.4
OC1(c2ccc(OC(F)F)cc2)CSC(=Nc2cccnc2)N1C1CC1 (configuration not stated)	.	.	.	.	.	.	.	.
S=C(Nc1ccc(Br)cc1)Nc1ccc2c(c1)OCCO2	.	.	.	.	.	.	.	.
CCCOc1ccc(CN(CCC#N)C(=S)NC(=O)c2ccccc2)cc1	.	.	.	.	.	.	.	.
O[C@H](CNC[C@@H](O)[C@H]1CCc2cc(F)ccc2O1)[C@@H]1CCc2cc(F)ccc2O1	/	.	/	/	/	/	/	/
CCCN1C(=O)/C(=C\C=C2/Sc3ccccc3N2CCO)SC1=S	.	.	.	.	.	.	/	/
CCOC(=O)c1sc2nc(N3CCCC3)c3c(c2c1N)CC(C)(C)OC3	.	.	.	.	.	.	/	/
N#CC(C(=S)Nc1ccccc1)c1nc2ccccc2[nH]1 (configuration not stated)	.	.	.	.	77.9	.	.	.
CN(CC(=O)Nc1ccc(Cl)c(C(F)(F)F)c1)C(=O)c1ccc(N2CCOCC2)c([N+](=O)[O-])c1	.	.	.	.	.	.	.	.
O=S(=O)(c1cccc(NC(=S)N2CCN(c3cccc(Cl)c3)CC2)c1)C(F)F	.	.	.	.	.	.	80	.
Cc1nn(C)c(C)c1CN(C)S(=O)(=O)c1ccc2ccccc2c1	.	.	.	.	85.5	.	96.0	86.3
O=C(c1cc(COc2ccc(F)cc2Cl)on1)N1CCN(C2CCCCC2)C(=O)C1	.	.	.	.	.	.	.	.
O=C(CC1C=CCC1)OCCN1CCN(C2CN(Cc3cn(Cc4ccccc4Cl)nn3)S(=O)(=O)C2)CC1 (configuration not stated)	/	.	/	/	/	/	/	/
